# Test results: article PMC6445238 (Drug Design, Development and Therapy, 2019)
# Assay: MAD study, safety and tolerability
# Assay type: in vivo, human
# Details: for Abdominal discomfort, number of subjects (%) / Abdominal pain, number of subjects (%) / Anxiety, number of subjects (%) / Back pain, number of subjects (%) / Diarrhea, number of subjects (%) / Dizziness, number of subjects (%) / Epistaxis, number of subjects (%) / Erythema of eyelid, number of subjects (%) / Erythema, number of subjects (%) / Headache, number of subjects (%) / Hyperbilirubinemia, number of subjects (%) / Hyperhidrosis, number of subjects (%) / Hypoesthesia, number of subjects (%) / Insomnia, number of subjects (%) / Muscle hemorrhage, number of subjects (%) / Musculoskeletal stiffness, number of subjects (%) / Nausea, number of subjects (%) / Neck pain, number of subjects (%) / Oropharyngeal pain, number of subjects (%) / Subjects with any TEAEs, number of subjects (%) / Vomiting, number of subjects (%): N=6
# In short: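 MAD cohorts were 6 active and 2 placebo healthy males, dosed once daily for 7 days, confined day −1 to day 8, with follow-up on day 14. Safety was monitored by vital signs, clinical labs, 12-lead ECG, physical exams, and AEs reported by subjects or observed by investigators. AEs were coded with MedDRA 19.1. Counts are given as subjects with AEs, % of the safety population. Placebo subjects were pooled.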
compound,measurement,setting,value
Cc1nn(Cc2ccc(Br)cc2)c(C)c1NC(=O)CSc1ccccc1 [KM-819],"Abdominal discomfort, number of subjects (%)","30 mg QD 7 days, young",0
same,"Abdominal pain, number of subjects (%)","30 mg QD 7 days, young",0
same,"Anxiety, number of subjects (%)","30 mg QD 7 days, young",0
same,"Back pain, number of subjects (%)","30 mg QD 7 days, young",0
same,"Diarrhea, number of subjects (%)","30 mg QD 7 days, young",0
same,"Dizziness, number of subjects (%)","30 mg QD 7 days, young",1 (16.7)
same,"Epistaxis, number of subjects (%)","30 mg QD 7 days, young",0
same,"Erythema of eyelid, number of subjects (%)","30 mg QD 7 days, young",0
same,"Erythema, number of subjects (%)","30 mg QD 7 days, young",0
same,"Headache, number of subjects (%)","30 mg QD 7 days, young",2 (33.3)
same,"Hyperbilirubinemia, number of subjects (%)","30 mg QD 7 days, young",0
same,"Hyperhidrosis, number of subjects (%)","30 mg QD 7 days, young",0
same,"Hypoesthesia, number of subjects (%)","30 mg QD 7 days, young",0
same,"Insomnia, number of subjects (%)","30 mg QD 7 days, young",0
same,"Muscle hemorrhage, number of subjects (%)","30 mg QD 7 days, young",0
same,"Musculoskeletal stiffness, number of subjects (%)","30 mg QD 7 days, young",0
same,"Nausea, number of subjects (%)","30 mg QD 7 days, young",2 (33.3)
same,"Neck pain, number of subjects (%)","30 mg QD 7 days, young",0
same,"Oropharyngeal pain, number of subjects (%)","30 mg QD 7 days, young",0
same,"Subjects with any TEAEs, number of subjects (%)","30 mg QD 7 days, young",2 (33.3)
same,"Vomiting, number of subjects (%)","30 mg QD 7 days, young",2 (33.3)
same,"Abdominal discomfort, number of subjects (%)","100 mg QD 7 days, young",0
same,"Abdominal pain, number of subjects (%)","100 mg QD 7 days, young",0
same,"Anxiety, number of subjects (%)","100 mg QD 7 days, young",0
same,"Back pain, number of subjects (%)","100 mg QD 7 days, young",2 (33.3)
same,"Diarrhea, number of subjects (%)","100 mg QD 7 days, young",0
same,"Dizziness, number of subjects (%)","100 mg QD 7 days, young",1 (16.7)
same,"Epistaxis, number of subjects (%)","100 mg QD 7 days, young",0
same,"Erythema of eyelid, number of subjects (%)","100 mg QD 7 days, young",0
same,"Erythema, number of subjects (%)","100 mg QD 7 days, young",0
same,"Headache, number of subjects (%)","100 mg QD 7 days, young",1 (16.7)
same,"Hyperbilirubinemia, number of subjects (%)","100 mg QD 7 days, young",0
same,"Hyperhidrosis, number of subjects (%)","100 mg QD 7 days, young",0
same,"Hypoesthesia, number of subjects (%)","100 mg QD 7 days, young",0
same,"Insomnia, number of subjects (%)","100 mg QD 7 days, young",0
same,"Muscle hemorrhage, number of subjects (%)","100 mg QD 7 days, young",0
same,"Musculoskeletal stiffness, number of subjects (%)","100 mg QD 7 days, young",0
same,"Nausea, number of subjects (%)","100 mg QD 7 days, young",1 (16.7)
same,"Neck pain, number of subjects (%)","100 mg QD 7 days, young",0
same,"Oropharyngeal pain, number of subjects (%)","100 mg QD 7 days, young",0
same,"Subjects with any TEAEs, number of subjects (%)","100 mg QD 7 days, young",4 (66.7)
same,"Vomiting, number of subjects (%)","100 mg QD 7 days, young",0
same,"Abdominal discomfort, number of subjects (%)","200 mg QD 7 days, elderly",0
same,"Abdominal pain, number of subjects (%)","200 mg QD 7 days, elderly",1 (16.7)
same,"Anxiety, number of subjects (%)","200 mg QD 7 days, elderly",0
same,"Back pain, number of subjects (%)","200 mg QD 7 days, elderly",2 (33.3)
same,"Diarrhea, number of subjects (%)","200 mg QD 7 days, elderly",1 (16.7)
same,"Dizziness, number of subjects (%)","200 mg QD 7 days, elderly",0
same,"Epistaxis, number of subjects (%)","200 mg QD 7 days, elderly",0
same,"Erythema of eyelid, number of subjects (%)","200 mg QD 7 days, elderly",0
same,"Erythema, number of subjects (%)","200 mg QD 7 days, elderly",0
same,"Headache, number of subjects (%)","200 mg QD 7 days, elderly",1 (16.7)
same,"Hyperbilirubinemia, number of subjects (%)","200 mg QD 7 days, elderly",0
same,"Hyperhidrosis, number of subjects (%)","200 mg QD 7 days, elderly",0
same,"Hypoesthesia, number of subjects (%)","200 mg QD 7 days, elderly",0
same,"Insomnia, number of subjects (%)","200 mg QD 7 days, elderly",1 (16.7)
same,"Muscle hemorrhage, number of subjects (%)","200 mg QD 7 days, elderly",1 (16.7)
same,"Musculoskeletal stiffness, number of subjects (%)","200 mg QD 7 days, elderly",0
same,"Nausea, number of subjects (%)","200 mg QD 7 days, elderly",0
same,"Neck pain, number of subjects (%)","200 mg QD 7 days, elderly",1 (16.7)
same,"Oropharyngeal pain, number of subjects (%)","200 mg QD 7 days, elderly",0
same,"Subjects with any TEAEs, number of subjects (%)","200 mg QD 7 days, elderly",3 (50.0)
same,"Vomiting, number of subjects (%)","200 mg QD 7 days, elderly",0
same,"Abdominal discomfort, number of subjects (%)","200 mg QD 7 days, young",1 (16.7)
same,"Abdominal pain, number of subjects (%)","200 mg QD 7 days, young",0
same,"Anxiety, number of subjects (%)","200 mg QD 7 days, young",0
same,"Back pain, number of subjects (%)","200 mg QD 7 days, young",1 (16.7)
same,"Diarrhea, number of subjects (%)","200 mg QD 7 days, young",0
same,"Dizziness, number of subjects (%)","200 mg QD 7 days, young",2 (33.3)
same,"Epistaxis, number of subjects (%)","200 mg QD 7 days, young",0
same,"Erythema of eyelid, number of subjects (%)","200 mg QD 7 days, young",0
same,"Erythema, number of subjects (%)","200 mg QD 7 days, young",0
same,"Headache, number of subjects (%)","200 mg QD 7 days, young",5 (83.3)
same,"Hyperbilirubinemia, number of subjects (%)","200 mg QD 7 days, young",1 (16.7)
same,"Hyperhidrosis, number of subjects (%)","200 mg QD 7 days, young",0
same,"Hypoesthesia, number of subjects (%)","200 mg QD 7 days, young",2 (33.3)
same,"Insomnia, number of subjects (%)","200 mg QD 7 days, young",0
same,"Muscle hemorrhage, number of subjects (%)","200 mg QD 7 days, young",0
same,"Musculoskeletal stiffness, number of subjects (%)","200 mg QD 7 days, young",1 (16.7)
same,"Nausea, number of subjects (%)","200 mg QD 7 days, young",4 (66.7)
same,"Neck pain, number of subjects (%)","200 mg QD 7 days, young",0
same,"Oropharyngeal pain, number of subjects (%)","200 mg QD 7 days, young",1 (16.7)
same,"Subjects with any TEAEs, number of subjects (%)","200 mg QD 7 days, young",5 (83.3)
same,"Vomiting, number of subjects (%)","200 mg QD 7 days, young",4 (66.7)
same,"Abdominal discomfort, number of subjects (%)","400 mg QD 7 days, young",0
same,"Abdominal pain, number of subjects (%)","400 mg QD 7 days, young",0
same,"Anxiety, number of subjects (%)","400 mg QD 7 days, young",0
same,"Back pain, number of subjects (%)","400 mg QD 7 days, young",1 (16.7)
same,"Diarrhea, number of subjects (%)","400 mg QD 7 days, young",0
same,"Dizziness, number of subjects (%)","400 mg QD 7 days, young",0
same,"Epistaxis, number of subjects (%)","400 mg QD 7 days, young",1 (16.7)
same,"Erythema of eyelid, number of subjects (%)","400 mg QD 7 days, young",1 (16.7)
same,"Erythema, number of subjects (%)","400 mg QD 7 days, young",0
same,"Headache, number of subjects (%)","400 mg QD 7 days, young",4 (66.7)
same,"Hyperbilirubinemia, number of subjects (%)","400 mg QD 7 days, young",0
same,"Hyperhidrosis, number of subjects (%)","400 mg QD 7 days, young",1 (16.7)
same,"Hypoesthesia, number of subjects (%)","400 mg QD 7 days, young",0
same,"Insomnia, number of subjects (%)","400 mg QD 7 days, young",0
same,"Muscle hemorrhage, number of subjects (%)","400 mg QD 7 days, young",0
same,"Musculoskeletal stiffness, number of subjects (%)","400 mg QD 7 days, young",1 (16.7)
same,"Nausea, number of subjects (%)","400 mg QD 7 days, young",0
same,"Neck pain, number of subjects (%)","400 mg QD 7 days, young",0
same,"Oropharyngeal pain, number of subjects (%)","400 mg QD 7 days, young",0
same,"Subjects with any TEAEs, number of subjects (%)","400 mg QD 7 days, young",5 (83.3)
same,"Vomiting, number of subjects (%)","400 mg QD 7 days, young",0
same,subjects withdrawn due to AEs,"MAD, headache",2
same,serious adverse events (SAEs) reported,"MAD, headache, considered unlikely related to KM-819",1
